Most compounds without a hit are left out; they make up all but 1.5% or so of the library.
STAT3 blocker – STAT3 signaling inhibition | U3A cells, IL-6 STAT3-luciferase reporter, luminescence; host cell line lacks STAT1 | inhibition, % at 5.5 µM | 190,000 compounds, 0.89% hits | AID 862;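 active = inhibition above the mean inhibition across all screened compounds plus 3 SD, cut at about 44% in these data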;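 note: 0% = DMSO only wells and 100% = 100 µM nifuroxazide control wells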
Lipid droplet – hepatic lipid droplet formation modulation; AML12 mouse hepatocytes, oleate lipid droplets, BODIPY imaging; inhibition, % at 6.5 µM; 240,000 compounds, 0.4% hits; AID 1656;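 active = lipid droplet intensity inhibited by at least 50%, with more than 500 cells counted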
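System: AML12 hepatocytes (mouse). Probe or stimulus: oleic acid at 100 µM to induce lipid droplet formation. Times: overnight treatment with compound plus oleate. Detection: Image-based BODIPY and DAPI two-channel analysis. Evaluation: percent inhibition of filter-corrected integrated lipid droplet intensity per well.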
Platelet DG rel – modulates dense granule release in human platelets; 300,000 compounds, 0.22% hits; human platelet-rich plasma, SFLLRN dense granule ATP release, luminescence; AID 1663; inhibition, %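 (compounds screened at 7.5 µM in platelet-rich plasma)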;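 active = mean replicate score, as percent of positive control, at or above 50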
TAG inh – inhibitors of triacylglycerol accumulation. inhibition, % at 12.5 µM. H9c2 cells, Nile Red lipid (TAG) fluorescence; cells loaded with 200 µM oleic acid. 230,000 compounds, 0.66% hits. AID 651582;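 active = pattern-corrected inhibition of lipid staining of at least 50% with the nuclear-stain viability signal not falling by more than 50%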;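 note: 0% = DMSO wells and 100% = triacsin C control wells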
PPC-1+TRAIL kill – kills PPC-1 cancer cells in the presence of TRAIL | 220,000 compounds, 0.41% hits | AID 1443 | PPC-1 cells + TRAIL, ATPLite viability luminescence | cell killing (% activity), % at 4 µM or 5 µM;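 active = cell killing above 50% in the first pass at 4 µM, then a duplicate retest at 5 µM averaging 50% or more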;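 note: plate controls were cells with TRAIL plus DMSO for no effect and medium-only wells lacking cells for full effect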
STAT1 inh – inhibitors of IFN-gamma induced STAT1 signaling; NIH 3T3 STAT1-luciferase reporter, luminescence; inhibition, % at 5.5 µM; 200,000 compounds, 0.35% hits; AID 920;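 active = inhibition above a set limit, the mean inhibition across all tested compounds plus 3 SD, cut at about 34% in these data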;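 note: 0% = IFN-gamma with DMSO and 100% = IFN-gamma with 300 µM nifuroxazide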
Starred values were filed as active, the others as inactive; ? = inconclusive; · = no result shown.

SMILES	STAT3 blocker	Lipid droplet	Platelet DG rel	TAG inh	PPC-1+TRAIL kill	STAT1 inh
CC(=O)Nc1ccc(CNc2ncnc3ccc(-c4c(C)noc4C)cc23)cc1	·	·	·	62*	·	·
C[C@H](CO)N1C[C@H](C)[C@H](CN(C)S(=O)(=O)c2cccc(F)c2)Oc2ncc(-c3cccc(C(=O)N(C)C)c3)cc2C1=O	·	·	·	8	·	·
CN1CCN(c2cc(-c3cc(O)c4ncccc4c3)ccn2)CC1	·	·	·	77*	·	·
Oc1cc(NCCN2CCOCC2)cc2cccnc12	·	·	·	74*	·	·
C#CC1(NC(=S)Nc2cccc(OC)c2)CCCCC1	·	·	·	-4	·	·
Cc1ccsc1C(=O)N/N=C/c1ccc2c(c1)OCO2	37	-19	66*	·	25	-68
Oc1ccc(Nc2nc(N3CCCC3)c3ccccc3n2)cc1	6	·	-2	52*	36	-16
CN(C)c1ccc(Nc2nc(N)c3ccccc3n2)cc1	·	3	80*	·	·	·
O=[N+]([O-])c1ccc(N=Nc2c(Cl)cc(O)cc2Cl)cc1	·	6	73*	·	15	·
CC(C)NC(=O)c1onc(CSc2ccc(C(C)C)cc2)c1C(=O)O	-18	·	-3	-2	96*	-5
CCC(=O)Nc1nc(-c2ccc3c(c2)CC(C)N3S(C)(=O)=O)cs1 (stereo unspecified)	17	1	-1	1	0	-11
C[C@H]1CN(CCc2ccccc2)C(=O)[C@@H]1CC(=O)Nc1ccccc1	·	·	·	3	·	·
Cc1ccc(-n2[nH]c(=O)c3cccnc32)cc1	8	·	-3	·	14	0
CCOc1cc(/C=N/NC(=O)C(=O)N/N=C/c2ccc(O)c(OCC)c2)ccc1O	·	-4	2	·	·	·
CC(=NNC(=S)N1CC2CCC(CC2)C1)c1ccncn1	·	·	·	22	·	·
CC(=O)C1CCC2C3CC=C4CC(SC(=N)N)CCC4(C)C3CCC12C (stereo unspecified)	·	·	·	21	·	·
O=C(O)c1ccc(N/N=C/c2ccc(-c3cccc(Cl)c3)o2)cc1	·	40	-3	84*	10	·
Cc1cc2c(cc1C)C(c1ccccc1Br)CC(=O)N2 (stereo unspecified)	6	2	-8	8	54*	7
CCN1CCN(c2ccc(S(=O)(=O)N3CCOCC3)cc2NC(=O)CC(NC(C)=O)c2ccccc2)CC1 (stereo unspecified)	·	·	·	16	·	·
CCCOc1ccc(CNC(=O)c2ccc3c(c2)N(CC)CCS3)cc1	·	39	96*	17	·	·
Oc1cc(-c2cccnc2)cc2cccnc12	·	·	·	56*	·	·
Cc1ccc(Nc2nc(N)c3ccccc3n2)cc1Cl	·	-2	52*	·	·	·
CC1(C(=O)NS(=O)(=O)c2cccc(F)c2)CCN1C(=O)CCC1CCCC1 (stereo unspecified)	·	·	·	10	·	·
CCN=c1scc(-c2ccccc2)n1/N=C/c1ccccn1	45*	-17	5	23	50	-76
CCOc1c(Cl)cc(CNc2ccc(N3CCCC3)cc2)cc1OC	-22	-23	4	60*	-2	2
SMILES	STAT3 blocker	Lipid droplet	Platelet DG rel	TAG inh	PPC-1+TRAIL kill	STAT1 inh
O=C(O)c1cc(N/N=C/c2ccc3c(c2)OCCO3)ccc1Cl	-28	1	·	·	6	48*
Cc1cc2c(cc1C)N(C(=O)CSC1=NCCS1)C(C)(C)c1ssc(=S)c1-2	8	67*	1	·	-1	11
CN(C)c1cccc(C(=O)Nc2cccc(F)c2)c1	3	-14	7	2	34	-34
COc1ccc(CCNC(=O)Cn2c(-c3nonc3N)nc3ccccc32)cc1OC	4	·	-7	14	-3	-3
Cc1nc(Nc2ccc(Cl)c(Cl)c2)sc1C(/C=C/c1ccc2c(c1)OCO2)=NNc1ccc([N+](=O)[O-])cc1[N+](=O)[O-]	·	·	·	42	·	·
Cc1nn(C(C)C(=O)NCCc2ccccc2)c(=O)c2cc3occc3n12 (stereo unspecified)	·	-9	4	·	·	·
Cc1occc1C(=O)N/N=C/c1ccc2c(c1)OCO2	·	-10	126*	4	22	·
COc1ccc(NC(=O)CN(C)S(=O)(=O)c2ccc(Br)s2)cc1	·	1	-2	·	·	·
Cc1nn(Cc2ccc(C(=O)Nc3nc4c(C)cccc4s3)o2)c(C)c1Br	6	·	-1	1	30	-7
CCOC(=O)N(C)c1c(CC)nc2c(OCc3ccc(Cl)cc3Cl)cccn12	·	·	·	-11	·	·
COc1ccc(C(C(=O)NC2CCCCC2)N(C(=O)CCl)c2ccc(Cl)cc2)cc1 (stereo unspecified)	9	-17	0	·	62*	8
COc1cccc2c1C(=O)c1c(O)c3c(c(O)c1C2=O)C[C@@](O)(C(=O)CO)C[C@@H]3O[C@H]1C[C@H](N)[C@H](O)[C@H](C)O1	-45	?	4	46	54*	-181
O=C(O)c1ccc(N/N=C/c2ccc3c(c2)OCO3)cc1	80*	-7	86*	·	4	93*
CCOc1ccc(Cl)cc1-c1cc(C(=O)Nc2ccc(Br)cc2)[nH]n1	·	·	·	-7	·	·
O=C1CCC2S/C(=C/Nc3ccc(C(F)(F)F)cc3)C(=O)N12 (stereo unspecified)	78*	-14	-7	-3	30	66*
CC(=O)NC(c1ccccc1)c1nc(-c2cccc(C#N)c2)cs1 (stereo unspecified)	·	·	·	-7	·	·
CC(=O)c1ccc(NC(=O)c2ccn[nH]2)cc1	16	-1	50*	·	27	-16
CCC(CO)NCc1ccc(OCC(=O)Nc2cccc(C(F)(F)F)c2)c(OC)c1 (stereo unspecified)	13	-12	-3	·	52*	2
Nc1nc2ccccc2n1S(=O)(=O)c1ccc(Cl)cc1	·	·	·	-4	·	·
COc1cc(C(=O)Oc2ccccc2/C=N/NC(=O)c2ccc(C)c(Cl)c2)cc(OC)c1OC	4	-4	24	·	52*	-1
Cc1nc2ccc(C(=O)N(C)Cc3ccco3)cn2c1N(C)C(=O)CCc1ccccc1	·	·	·	-2	·	·
COc1cccc(C(=O)Nc2ccc(NC(=O)C3CCCCC3)nc2)c1	·	7	-5	·	·	·
COc1cc(OC)c(OC)cc1/C=C/c1cc(C(=O)O)c2ccccc2n1	0	1	31	-21	5	5
CC1CCCC(=NNc2ccc3ccccc3n2)C1 (stereo unspecified)	·	·	·	-8	·	·
CCOc1ccc(N=Nc2ccc(O)c3ncccc23)cc1	·	0	-3	·	·	·
SMILES	STAT3 blocker	Lipid droplet	Platelet DG rel	TAG inh	PPC-1+TRAIL kill	STAT1 inh
Nc1ncnc2c1ncn2C1OC(CO)C(O)C1O (stereo unspecified)	3	0	96*	5	9	-10
O=S(=O)(NCCc1cn2ccccc2n1)c1ccc2c(c1)CCCC2	6	-34	57*	7	-2	-8
COc1ccc(Cn2c(SCc3cc(C)ccc3C)nc3cc(OC)c(OC)cc3c2=N)cc1	26	·	3	112*	18	-3
O=c1c2c3c(sc2nc(NCCO)n1-c1ccccc1)CCCC3	·	-5	-1	·	·	·
COC(=O)c1sc(NC(=O)c2ccoc2C)nc1C	5	6	57*	8	15	-13
C[C@H](CO)N1C[C@H](C)[C@@H](CN(C)C)Oc2c(NS(=O)(=O)c3cn(C)cn3)cccc2C1=O	·	·	·	5	·	·
c1ccc(-c2c[n+]3c(n2-c2ccccc2)CCC3)cc1	·	3	-2	-8	0	·

Source: PubChem
